Results published in ChEMBL document CHEMBL5724801, “EUbOPEN Chemogenomics Library - Multiplex” (2024).
“And” between values parts separate entries of the source, which are not always exact repeats. Identical values can stand only once.

How the values were obtained:
HEK-293T = assay: Multiplex assay against HEK293T; assay type: toxicity, cell-based; settings: human
Method in brief: (§1)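 Cells stained live at seeding with Hoechst33342, BioTracker Green Microtubule Cytoskeleton Dye, MitoTracker Red and Annexin V Alexa Fluor 680 were imaged on a CQ1 microscope at 37°C and 5% CO2 after compound addition. Their classification by CellPathfinder machine-learning gating ran from Hoechst high-intensity objects versus normal cells, to healthy, pyknosed or fragmented nuclei among normal cells, to mitotic or apoptotic among pyknosed cells. Tubulin, mitochondrial-mass and membrane-permeability phenotypes are per cents of healthy-nucleus cells.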

U2OS = assay: Multiplex assay against U2OS; assay type: toxicity, cell-based; settings: human; method in brief: as §1
[1] = 24 h, 10 µM, compound concentration 10 uM
[2] = 48 h, 1 µM, compound concentration 1 uM
[3] = 48 h, 10 µM, compound concentration 10 uM
[4] = 12 h, 1 µM, compound concentration 1 uM
[5] = 12 h, 10 µM, compound concentration 10 uM
[6] = 24 h, 1 µM, compound concentration 1 uM

CC(C)(c1ccc(O)cc1)c1ccc(O)cc1 [BISPHENOL A]
Population Apoptotic (%) (HEK-293T; [1]): 12.5% and 15.52%
Population Fragmented Nuclei (%) (HEK-293T; [1]): 2.67% and 1.71%
Population Healthy Nuclei (%) (HEK-293T; [1]): 74.28% and 32%
Population Hoechst High Intensity Objects (%) (HEK-293T; [1]): 0%
Population Membrane Permeable-Phenotype (%) (HEK-293T; [1]): 1.11% and 0%
Population Mitochondria Different-Phenotype (%) (HEK-293T; [1]): 19.11% and 16.07%
Population Mitotic Cells (%) (HEK-293T; [1]): 87.5% and 84.48%
Population Normal (%) (HEK-293T; [1]): 100%
Population Pyknosed Nuclei (%) (HEK-293T; [1]): 23.05% and 66.29%
Total Cell Count (HEK-293T; [1]): 486 and 175
Population Apoptotic (%) (HEK-293T; [2]): 8.33% and 18.95%
Population Fragmented Nuclei (%) (HEK-293T; [2]): 3.14% and 0%
Population Healthy Nuclei (%) (HEK-293T; [2]): 87.89% and 52.74%
Population Hoechst High Intensity Objects (%) (HEK-293T; [2]): 0.07% and 0.99%
Population Membrane Permeable-Phenotype (%) (HEK-293T; [2]): 5.87% and 1.89%
Population Mitotic Cells (%) (HEK-293T; [2]): 91.67% and 81.05%
Population Normal (%) (HEK-293T; [2]): 99.93% and 99.01%
Population Fragmented Nuclei (%) (HEK-293T; [3]): 3.13% and 2.41%
Population Healthy Nuclei (%) (HEK-293T; [3]): 86.33% and 68.67%
Population Hoechst High Intensity Objects (%) (HEK-293T; [3]): 0% and 2.35%
Population Membrane Permeable-Phenotype (%) (HEK-293T; [3]): 4.42% and 1.75%
Population Mitochondria Different-Phenotype (%) (HEK-293T; [3]): 9.82% and 14.62%
Population Mitotic Cells (%) (HEK-293T; [3]): 95.65% and 84.72%
Population Normal (%) (HEK-293T; [3]): 100% and 97.65%
Population Pyknosed Nuclei (%) (HEK-293T; [3]): 10.54% and 28.92%
Population Apoptotic (%) (U2OS; [4]): 38.24% and 39.39%
Population Fragmented Nuclei (%) (U2OS; [4]): 2.9% and 4.3%
Population Healthy Nuclei (%) (U2OS; [4]): 88.13% and 77.96%
Population Hoechst High Intensity Objects (%) (U2OS; [4]): 0%
Population Membrane Permeable-Phenotype (%) (U2OS; [4]): 0.3% and 2.76%
Population Mitochondria Different-Phenotype (%) (U2OS; [4]): 0.3% and 6.21%
Population Mitotic Cells (%) (U2OS; [4]): 61.76% and 60.61%
Population Normal (%) (U2OS; [4]): 100%
Population Pyknosed Nuclei (%) (U2OS; [4]): 8.97% and 17.74%
Population Tubulin-Different-Phenotype (%) (U2OS; [4]): 0.9% and 0.69%
Total Cell Count (U2OS; [4]): 379 and 186
Population Apoptotic (%) (U2OS; [5]): 50% and 47.62%
Population Fragmented Nuclei (%) (U2OS; [5]): 2.17% and 6.45%
Population Healthy Nuclei (%) (U2OS; [5]): 87.31% and 80%
Population Hoechst High Intensity Objects (%) (U2OS; [5]): 0%
Population Membrane Permeable-Phenotype (%) (U2OS; [5]): 0.71% and 4.03%
Population Mitochondria Different-Phenotype (%) (U2OS; [5]): 0.35% and 6.45%
Population Mitotic Cells (%) (U2OS; [5]): 50% and 52.38%
Population Normal (%) (U2OS; [5]): 100%
Population Pyknosed Nuclei (%) (U2OS; [5]): 10.53% and 13.55%
Population Tubulin-Different-Phenotype (%) (U2OS; [5]): 1.42% and 0%
Total Cell Count (U2OS; [5]): 323 and 155
Population Apoptotic (%) (U2OS; [6]): 49.02% and 57.14%
Population Fragmented Nuclei (%) (U2OS; [6]): 2% and 2.2%
Population Healthy Nuclei (%) (U2OS; [6]): 87.82% and 85.46%
Population Hoechst High Intensity Objects (%) (U2OS; [6]): 0%
Population Membrane Permeable-Phenotype (%) (U2OS; [6]): 1.59% and 3.61%
Population Mitochondria Different-Phenotype (%) (U2OS; [6]): 0% and 5.67%
Population Mitotic Cells (%) (U2OS; [6]): 50.98% and 42.86%
Population Normal (%) (U2OS; [6]): 100%
Population Pyknosed Nuclei (%) (U2OS; [6]): 10.18% and 12.33%
Population Tubulin-Different-Phenotype (%) (U2OS; [6]): 0.68% and 0%
Total Cell Count (U2OS; [6]): 501 and 227
Population Apoptotic (%) (U2OS; [1]): 38.3% and 22.58%
Population Fragmented Nuclei (%) (U2OS; [1]): 2.34% and 3.03%
Population Healthy Nuclei (%) (U2OS; [1]): 86.68% and 81.31%
Population Hoechst High Intensity Objects (%) (U2OS; [1]): 0%
Population Membrane Permeable-Phenotype (%) (U2OS; [1]): 0.54% and 5.59%
Population Mitochondria Different-Phenotype (%) (U2OS; [1]): 0.81% and 6.21%
Population Mitotic Cells (%) (U2OS; [1]): 61.7% and 77.42%
Population Normal (%) (U2OS; [1]): 100%
Population Pyknosed Nuclei (%) (U2OS; [1]): 10.98% and 15.66%
Population Tubulin-Different-Phenotype (%) (U2OS; [1]): 0.54% and 0.62%
Total Cell Count (U2OS; [1]): 428 and 198
Population Apoptotic (%) (U2OS; [2]): 38.64% and 58.54%
Population Fragmented Nuclei (%) (U2OS; [2]): 3.22% and 4.97%
Population Healthy Nuclei (%) (U2OS; [2]): 87.66% and 84.29%
Population Hoechst High Intensity Objects (%) (U2OS; [2]): 0%
Population Membrane Permeable-Phenotype (%) (U2OS; [2]): 0.36% and 2.17%
Population Mitochondria Different-Phenotype (%) (U2OS; [2]): 0.24% and 4.66%
Population Mitotic Cells (%) (U2OS; [2]): 61.36% and 41.46%
Population Normal (%) (U2OS; [2]): 100%
Population Pyknosed Nuclei (%) (U2OS; [2]): 9.13% and 10.73%
Population Tubulin-Different-Phenotype (%) (U2OS; [2]): 0.47% and 0%
Total Cell Count (U2OS; [2]): 964 and 382
Population Apoptotic (%) (U2OS; [3]): 36.49% and 60%
Population Fragmented Nuclei (%) (U2OS; [3]): 2.4% and 2.31%
Population Healthy Nuclei (%) (U2OS; [3]): 88.73% and 86.13%
Population Hoechst High Intensity Objects (%) (U2OS; [3]): 0%
Population Membrane Permeable-Phenotype (%) (U2OS; [3]): 1.22% and 3.02%
Population Mitochondria Different-Phenotype (%) (U2OS; [3]): 0.27% and 2.68%
Population Mitotic Cells (%) (U2OS; [3]): 63.51% and 40%
Population Normal (%) (U2OS; [3]): 100%
Population Pyknosed Nuclei (%) (U2OS; [3]): 8.87% and 11.56%
Population Tubulin-Different-Phenotype (%) (U2OS; [3]): 0.68% and 1.34%
Total Cell Count (U2OS; [3]): 834 and 346
